Structures can show the parent of a compound that is named as a salt. Where two headings read alike, the source gives them in different places.
What was measured:
[1] = test system: H3K27 trimethylation; conditions: compared with the EZH2-selective inhibitor tazemetostat; cited from earlier work
[2] = test system: ATL cell; conditions: compared with tazemetostat and GSK126; cited from earlier work
[3] = test system: patients with R/R ATL; assay: Phase 2 trial of valemetostat: investigator-assessed response; format: in vivo, human; conditions: 7/25 (CR plus CRu)
How it was run: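 Investigator-assessed response in patients given ≥1 dose of oral test compound, 200 mg once daily, fasting, 28-day cycles. Nodal/extranodal lesions were measured by CT as sums of products of greatest diameters, skin by visual review and modified severity-weighted assessment tool, and blood by white cell, lymphocyte and abnormal lymphocyte counts. ORR was the proportion with best response CR, CRu or PR, with a Clopper-Pearson 90% CI.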

[4] = test system: patients with R/R ATL; assay: Phase 2 trial of valemetostat: safety; format: in vivo, human
How it was run: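 Safety population: all patients receiving ≥1 dose of oral test compound, 200 mg once daily, fasting, in continuous 28-day cycles; dose was reduced to 50 mg with strong CYP3A plus P-gp inhibitors. Adverse events were coded with MedDRA version 23.1 and graded by CTCAE version 5.0.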

[5] = test system: patients with R/R ATL; format: in vivo, human
How it was run: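 Adults with R/R ATL (acute, lymphoma or unfavourable chronic type) took oral test compound (EZH1/EZH2 inhibitor) 200 mg once daily, fasting, in continuous 28-day cycles until progression or unacceptable toxicity; 50 mg if on strong CYP3A plus P-gp inhibitors. An independent committee assessed response at week 4, then every 8 weeks, then every 12 weeks after week 48, using modified ATL criteria without the ≥4-week persistence requirement.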

[6] = Grade ≥3 hematologic TEAE, % of patients
[7] = hematologic TEAE, all grades, % of patients
[8] = IEAC best response, ATL subtype Acute, N=16
[9] = IEAC best response, ATL subtype Lymphoma, N=6
[10] = IEAC best response, ATL subtype Unfavorable chronic, N=3
[11] = IEAC best response, All patients, N=25
[12] = IEAC best response, Disease site Nodal or extranodal lesions, N=20
[13] = IEAC best response, Disease site Peripheral blood, N=9
[14] = IEAC best response, Disease site Skin lesions, N=7
[15] = IEAC best response, Disease status Recurrent, N=6
[16] = IEAC best response, Disease status Refractory, N=11
[17] = IEAC best response, Disease status Relapsed, N=8
[18] = IEAC best response, Prior lenalidomide treatment No, N=17
[19] = IEAC best response, Prior lenalidomide treatment Yes, N=8
[20] = IEAC best response, Prior mogamulizumab treatment No, N=1
[21] = IEAC best response, Prior mogamulizumab treatment Yes, N=24

Cc1cc(C)c(CNC(=O)c2cc(Cl)c3c(c2C)O[C@@](C)([C@H]2CC[C@H](N(C)C)CC2)O3)c(=O)[nH]1 [valemetostat, Valemetostat tosylate]
H3K27 trimethylation [1]: strongly reduced H3K27 trimethylation | attenuation of ATL cell growth in vitro [2]: greater attenuation of ATL cell growth in vitro at lower concentrations than tazemetostat and GSK126 | investigator-assessed CR rate [3]: 28.0% | TEAEs leading to dose reduction ([4]; 2 patients): 8% | Serious TEAEs ([4]; 8 patients): 32% | Secondary malignancies, including hematologic malignancy or myelodysplastic syndrome ([4]; AE of special interest): not observed | TEAEs that required dose interruption ([4]; Five patients): 20% | anemia [4, 6]: 32% | leukopenia [4, 6]: 12% | lymphopenia [4, 6]: 16% | neutropenia [4, 6]: 12% | thrombocytopenia [4, 6]: 32% | Grade ≥3 TEAEs ([4]; N = 25): 15 (60.0) n (%) | Grade ≥3 TRAEs ([4]; N = 25): 14 (56.0) n (%) | Serious TEAE ([4]; N = 25): 8 (32.0) n (%) | Serious TRAEs ([4]; N = 25): 7 (28.0) n (%) | TEAEs leading to discontinuation ([4]; N = 25): 2 (8.0) n (%) | TEAEs leading to interruption ([4]; N = 25): 5 (20.0) n (%) | TEAEs leading to reduction ([4]; N = 25): 2 (8.0) n (%) | TRAEs ([4]; N = 25): 24 (96.0) n (%) | TRAEs leading to discontinuation ([4]; N = 25): 2 (8.0) n (%) | TRAEs leading to interruption ([4]; N = 25): 4 (16.0) n (%) | TRAEs leading to reduction ([4]; N = 25): 2 (8.0) n (%) | TEAEs ([4]; N = 25, All AEs): 25 (100.0) n (%) | Alopecia ([4]; TEAE, All grades, N = 25): 10 (40.0) n (%) | Decreased appetite ([4]; TEAE, All grades, N = 25): 5 (20.0) n (%) | Dysgeusia ([4]; TEAE, All grades, N = 25): 9 (36.0) n (%) | Pyrexia ([4]; TEAE, All grades, N = 25): 5 (20.0) n (%) | anemia ([4]; TEAE, All grades, N = 25): 13 (52.0) n (%) | leukopenia ([4]; TEAE, All grades, N = 25): 5 (20.0) n (%) | lymphopenia ([4]; TEAE, All grades, N = 25): 6 (24.0) n (%) | neutropenia ([4]; TEAE, All grades, N = 25): 7 (28.0) n (%) | thrombocytopenia ([4]; TEAE, All grades, N = 25): 20 (80.0) n (%) | Alopecia ([4]; TEAE, Grade ≥3, N = 25): 0 n (%) | Decreased appetite ([4]; TEAE, Grade ≥3, N = 25): 2 (8.0) n (%) | Dysgeusia ([4]; TEAE, Grade ≥3, N = 25): 0 n (%) | Pyrexia ([4]; TEAE, Grade ≥3, N = 25): 0 n (%) | anemia ([4]; TEAE, Grade ≥3, N = 25): 8 (32.0) n (%) | leukopenia ([4]; TEAE, Grade ≥3, N = 25): 3 (12.0) n (%) | lymphopenia ([4]; TEAE, Grade ≥3, N = 25): 4 (16.0) n (%) | neutropenia ([4]; TEAE, Grade ≥3, N = 25): 3 (12.0) n (%) | thrombocytopenia ([4]; TEAE, Grade ≥3, N = 25): 8 (32.0) n (%) | discontinued study treatment owing to AEs ([4]; Two patients (cardiac failure, thrombocytopenia)): 8% | patients with thrombocytopenia who required dose modification ([4]; discontinuation 1 patient, dose interruption 2 patients): Three of 20 | median time to recovery ([4]; grade 4 thrombocytopenia, recovery to platelet count ≥25 × 10^9/L): 3 days | anemia [4, 7]: 52% | leukopenia [4, 7]: 20% | lymphopenia [4, 7]: 24% | neutropenia [4, 7]: 28% | thrombocytopenia [4, 7]: 80% | patients requiring a red blood cell transfusion for anemia ([4]; in vivo): 3 patients | patients requiring platelet transfusions for thrombocytopenia ([4]; in vivo): Five | treatment-related deaths ([4]; in vivo): No treatment-related deaths occurred | patients who experienced grade 4 thrombocytopenia ([4]; platelet count <25 × 10^9/L): 3 patients | ORR in nodal or extranodal lesions ([5]; IEAC): 50% | CR [5, 8]: 5 (31.3) n (%) | CRu [5, 8]: 0 n (%) | ORR [5, 8]: 10 (62.5) n (%) | PD [5, 8]: 2 (12.5) n (%) | PR [5, 8]: 5 (31.3) n (%) | CR [5, 9]: 0 n (%) | CRu [5, 9]: 0 n (%) | ORR [5, 9]: 1 (16.7) n (%) | PD [5, 9]: 0 n (%) | PR [5, 9]: 1 (16.7) n (%) | CR [5, 10]: 0 n (%) | CRu [5, 10]: 0 n (%) | ORR [5, 10]: 1 (33.3) n (%) | PD [5, 10]: 1 (33.3) n (%) | PR [5, 10]: 1 (33.3) n (%) | CR [5, 11]: 5 (20.0) n (%) | CRu [5, 11]: 0 n (%) | ORR [5, 11]: 12 (48.0) n (%) | PD [5, 11]: 3 (12.0) n (%) | PR [5, 11]: 7 (28.0) n (%) | CR [5, 12]: 6 (30.0) n (%) | CRu [5, 12]: 2 (10.0) n (%) | ORR [5, 12]: 10 (50.0) n (%) | PD [5, 12]: 3 (15.0) n (%) | PR [5, 12]: 2 (10.0) n (%) | CR [5, 13]: 2 (22.2) n (%) | ORR [5, 13]: 8 (88.9) n (%) | PD [5, 13]: 0 n (%) | PR [5, 13]: 6 (66.7) n (%) | CR [5, 14]: 1 (14.3) n (%) | PD [5, 14]: 0 n (%) | PR [5, 14]: 2 (28.6) n (%) | CR [5, 15]: 1 (16.7) n (%) | CRu [5, 15]: 0 n (%) | ORR [5, 15]: 4 (66.7) n (%) | PD [5, 15]: 0 n (%) | PR [5, 15]: 3 (50.0) n (%) | CR [5, 16]: 3 (27.3) n (%) | CRu [5, 16]: 0 n (%) | ORR [5, 16]: 5 (45.5) n (%) | PD [5, 16]: 2 (18.2) n (%) | PR [5, 16]: 2 (18.2) n (%) | CR [5, 17]: 1 (12.5) n (%) | CRu [5, 17]: 0 n (%) | ORR [5, 17]: 3 (37.5) n (%) | PD [5, 17]: 1 (12.5) n (%) | PR [5, 17]: 2 (25.0) n (%) | CR [5, 18]: 5 (29.4) n (%) | CRu [5, 18]: 0 n (%) | ORR [5, 18]: 8 (47.1) n (%) | PD [5, 18]: 2 (11.8) n (%) | PR [5, 18]: 3 (17.6) n (%) | CR [5, 19]: 0 n (%) | CRu [5, 19]: 0 n (%) | ORR [5, 19]: 4 (50.0) n (%) | PD [5, 19]: 1 (12.5) n (%) | PR [5, 19]: 4 (50.0) n (%) | CR [5, 20]: 1 (100.0) n (%) | CRu [5, 20]: 0 n (%) | ORR [5, 20]: 1 (100.0) n (%) | PD [5, 20]: 0 n (%) | PR [5, 20]: 0 n (%) | CR [5, 21]: 4 (16.7) n (%) | CRu [5, 21]: 0 n (%) | ORR [5, 21]: 11 (45.8) n (%) | PD [5, 21]: 3 (12.5) n (%) | PR [5, 21]: 7 (29.2) n (%) | median TTR (time to response) ([5]; IEAC-assessed, range 1.0-5.6 months): 1.4 months | ORR by subtype ([5]; IEAC, acute (10/16)): 62.5% | CR rate ([5]; IEAC, all patients (5/25)): 20.0% | PR rate ([5]; IEAC, all patients (7/25)): 28.0% | TCR (tumor control rate) ([5]; IEAC, best response CR, CRu, PR or SD, 95% CI 68.8-97.5): 88.0% | ORR by subtype ([5]; IEAC, lymphoma (1/6)): 16.7% | ORR ([5]; IEAC, patients pretreated with mogamulizumab (11/24), 90% CI 28.2-64.2): 45.8% | ORR ([5]; IEAC, patients refractory to mogamulizumab-containing therapies (3/6)): 50.0% | ORR ([5]; IEAC, patients with prior lenalidomide treatment (4/8), 90% CI 15.7-84.3): 50% | ORR by disease status ([5]; IEAC, recurrent (4/6)): 66.7% | ORR by disease status ([5]; IEAC, refractory disease (5/11)): 45.5% | ORR by disease status ([5]; IEAC, relapsed (3/8)): 37.5% | ORR by subtype ([5]; IEAC, unfavorable chronic (1/3)): 33.3% | centrally reviewed IEAC-assessed ORR ([5]; all patients (12/25), 90% CI 30.5-65.9): 48.0% | responders with an ongoing response ([5]; at data cutoff (6/12)): 50% | patients who achieved SD able to receive valemetostat for ≥6 months ([5]; following treatment initiation): 4 of 10 | median PFS ([5]; immature, 95% CI 3.0 months to not estimable): 7.4 months | median OS ([5]; immature, 95% CI 6.5-16.4 months): 16.4 months | responses converted from PR to CR ([5]; in vivo): 2 patients

From article PMC10651775 (Blood, 2022)
